Experimental data reported in ChEMBL document CHEMBL2062523, “Synthesis and evaluation of the quorum sensing inhibitory effect of substituted triazolyldihydrofuranones” (Bioorg Med Chem, 2012).
In brackets after ≈: the same amount, converted by molar mass. Activity calls are given as the source filed them. The calls are words filed in the database; no cut-off is given here.

Experiments:
Format in all cases: functional
[1] = biological target: T1, Transcriptional activator protein LuxR (Aliivibrio fischeri) (UniProt P12746); assay: Agonist activity at Vibrio fischeri LuxR-mediated quorum sensing expressed in Escherichia coli JB523 assessed as GFP expression at 1 mM after 24 hrs by reporter gene assay
T1 sequence (whole entry): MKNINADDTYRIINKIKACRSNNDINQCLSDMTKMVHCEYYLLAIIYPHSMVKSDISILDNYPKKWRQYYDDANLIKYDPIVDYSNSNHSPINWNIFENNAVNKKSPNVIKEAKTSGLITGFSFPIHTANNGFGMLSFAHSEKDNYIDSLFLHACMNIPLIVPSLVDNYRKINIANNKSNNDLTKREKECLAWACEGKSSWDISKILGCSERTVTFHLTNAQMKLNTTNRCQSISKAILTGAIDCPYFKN
Method in brief: (§1)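 E. coli JB523 (pJBA130, luxR-PluxI–GFP) overnight culture diluted to OD590 0.1 in LB with 0.4% NaCl, tetracycline 100 µg/ml final. Compounds 100–1000 µM added without signal; C6-HSL (5 µM) as positive control, water as negative. 24 h at 30 °C; GFP fluorescence ex 485/em 510 nm. Twelve wells per compound, ≥3 repeats.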

[2] = biological target: T1, Transcriptional activator protein LuxR (Aliivibrio fischeri); assay: Agonist activity at Vibrio fischeri LuxR-mediated quorum sensing expressed in Escherichia coli JB523 assessed as GFP expression at 0.1 mM after 24 hrs by reporter gene assay; method in brief: as §1
Burkholderia cenocepacia = assay: Antibacterial activity against Burkholderia cenocepacia LMG16656 after 20 hrs by broth microdilution assay; settings: LMG16656, 20 h
Method in brief: (§2)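 EUCAST broth microdilution in triplicate, inoculum about 5 × 10^5 CFU/ml. Incubated 20 h at 37 °C, then OD590 read. Compounds from 100 mM DMSO stocks, diluted in water.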

[3] = biological target: T1, Transcriptional activator protein LuxR (Aliivibrio fischeri); assay: Antagonist activity at Vibrio fischeri LuxR-mediated quorum sensing expressed in Escherichia coli JB523 assessed as inhibition of C6-HSL-induced GFP expression at 1 mM after 24 hrs by reporter gene assay
Method in brief: (§3)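 JB523 GFP biosensor in LB/0.4% NaCl at OD590 0.1 with tetracycline 100 µg/ml final; compounds co-added with C6-HSL (5 µM). Plates kept 24 h at 30 °C, then GFP read at 485/510 nm. Each compound tested in twelve wells, assay repeated at least three times.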

[4] = biological target: T1, Transcriptional activator protein LuxR (Aliivibrio fischeri); assay: Antagonist activity at Vibrio fischeri LuxR-mediated quorum sensing expressed in Escherichia coli JB523 assessed as inhibition of C6-HSL-induced GFP expression after 24 hrs by reporter gene assay; method in brief: as §3
[5] = biological target: T1, Transcriptional activator protein LuxR (Aliivibrio fischeri); assay: Agonist activity at Vibrio fischeri LuxR-mediated quorum sensing expressed in Escherichia coli JB523 assessed as GFP expression at 0.5 mM after 24 hrs by reporter gene assay; method in brief: as §1
Pseudomonas aeruginosa [6] = assay: Antibacterial activity against Pseudomonas aeruginosa QSIS2 after 20 hrs by broth microdilution assay; settings: QSIS2, 20 h; method in brief: as §2
Pseudomonas aeruginosa [7] = assay: Antagonist activity at Pseudomonas aeruginosa QSIS2 LasR-mediated quorum sensing co-expressing SacB1 assessed as inhibition of 3-oxo-C12-HSL-induced luminescence at 1 mM […] by reporter gene assay
Pseudomonas aeruginosa [8] = assay: Antagonist activity at Pseudomonas aeruginosa QSIS2 LasR-mediated quorum sensing co-expressing SacB1 assessed as inhibition of 3-oxo-C12-HSL-induced luminescence at 0.25 mM […] by reporter gene assay
Pseudomonas aeruginosa [9] = assay: Agonist activity at Pseudomonas aeruginosa QSIS2 LasR-mediated quorum sensing co-expressing SacB1 assessed as luminescence at 0.1 mM after 24 hrs by reporter gene assay
Pseudomonas aeruginosa [10] = assay: Antagonist activity at Pseudomonas aeruginosa QSIS2 LasR-mediated quorum sensing co-expressing SacB1 assessed as inhibition of 3-oxo-C12-HSL-induced luminescence at 0.1 mM after 24 hrs by reporter gene assay
Pseudomonas aeruginosa [11] = assay: Antagonist activity at Pseudomonas aeruginosa QSIS2 LasR-mediated quorum sensing co-expressing SacB1 assessed as inhibition of 3-oxo-C12-HSL-induced luminescence at 0.5 mM after 24 hrs by reporter gene assay
[12] = biological target: T1, Transcriptional activator protein LuxR (Aliivibrio fischeri); assay: Antagonist activity at Vibrio fischeri LuxR-mediated quorum sensing expressed in Escherichia coli JB523 assessed as inhibition of C6-HSL-induced GFP expression at 0.1 mM after 24 hrs by reporter gene assay; method in brief: as §3
Pseudomonas aeruginosa [13] = assay: Agonist activity at Pseudomonas aeruginosa QSIS2 LasR-mediated quorum sensing co-expressing SacB1 assessed as luminescence at 0.5 mM after 24 hrs by reporter gene assay
[14] = biological target: T1, Transcriptional activator protein LuxR (Aliivibrio fischeri); assay: Antagonist activity at Vibrio fischeri LuxR expressed in Escherichia coli JB523 assessed as inhibition of C6-HSL-induced GFP expression at 0.5 mM after 24 hrs by reporter gene assay; method in brief: as §3
Escherichia coli = assay: Antibacterial activity against Escherichia coli JB523 after 20 hrs by broth microdilution assay; settings: JB523, 20 h; method in brief: as §2
Pseudomonas aeruginosa [15] = assay: Agonist activity at Pseudomonas aeruginosa QSIS2 LasR-mediated quorum sensing co-expressing SacB1 assessed as luminescence at 0.25 mM after 24 hrs by reporter gene assay
Pseudomonas aeruginosa [16] = assay: Antibacterial activity against Pseudomonas aeruginosa PAO1 after 20 hrs by broth microdilution assay; settings: PAO1, 20 h; method in brief: as §2
Pseudomonas aeruginosa [17] = assay: Agonist activity at Pseudomonas aeruginosa QSIS2 LasR-mediated quorum sensing coexpressing SacB1 assessed as […] by reporter gene assay
[18] = biological target: T1, Transcriptional activator protein LuxR (Aliivibrio fischeri); assay: Agonist activity at Vibrio fischeri LuxR-mediated quorum sensing expressed in Escherichia coli JB523 assessed as GFP expression at 0.25 mM after 24 hrs by reporter gene assay; method in brief: as §1
Pseudomonas aeruginosa [19] = assay: Agonist activity at Pseudomonas aeruginosa QSIS2 LasR-mediated quorum sensing co-expressing SacB1 assessed as luminescence after 24 hrs by reporter gene assay

| SMILES | Activity [1] | Activity [2] | MIC (Burkholderia cenocepacia) | inhibition [3] | inhibition [4] | Activity [5] | MIC (Pseudomonas aeruginosa [6]) | inhibition [12] | inhibition [14] | MIC (Escherichia coli) | MIC (Pseudomonas aeruginosa [16]) | Activity [18] | inhibition (Pseudomonas aeruginosa [7]) | inhibition (Pseudomonas aeruginosa [8]) | Activity (Pseudomonas aeruginosa [9]) | inhibition (Pseudomonas aeruginosa [10]) | inhibition (Pseudomonas aeruginosa [11]) | Activity (Pseudomonas aeruginosa [13]) | Activity (Pseudomonas aeruginosa [15]) | Activity (Pseudomonas aeruginosa [17]) | also measured |
| --- | --- | --- | --- | --- | --- | --- | --- | --- | --- | --- | --- | --- | --- | --- | --- | --- | --- | --- | --- | --- | --- |
| O=C1OCCC1n1cc(Cc2ccccc2)nn1 (stereo not drawn) | inactive | inactive | 5 mM (≈ 1220 µg/mL) | 34.4% | Dose-dependent effect | inactive | 5 mM (≈ 1220 µg/mL) | 6.3% | 29.6% | 5 mM (≈ 1220 µg/mL) | 5 mM (≈ 1220 µg/mL) | inactive | 49.9% | inactive | 19.1% | inactive | inactive | 39.7% | 31.1% | 67.5% | Activity (Pseudomonas aeruginosa [19]): Dose-dependent effect |
| CCCCc1cn(C2CCOC2=O)nn1 (stereo not drawn) | 17.3% | inactive | 5 mM (≈ 1050 µg/mL) | 27.9% | Dose-dependent effect | 11.6% | 5 mM (≈ 1050 µg/mL) | 12.7% | 22.5% | 5 mM (≈ 1050 µg/mL) | 5 mM (≈ 1050 µg/mL) | inactive | inactive | inactive | inactive | inactive | inactive | inactive | inactive | inactive |  |
| O=C1OCCC1n1cc(-c2ccccc2)nn1 (stereo not drawn) | 12.8% | inactive | 5 mM (≈ 1150 µg/mL) | 26.9% | Dose-dependent effect | inactive | 5 mM (≈ 1150 µg/mL) | inactive | 24.5% | 10 mM (≈ 2290 µg/mL) | 5 mM (≈ 1150 µg/mL) | inactive | inactive | inactive | inactive | inactive | inactive | 14.4% | inactive | 22.2% | Activity (Pseudomonas aeruginosa [19]): Dose-dependent effect |

Continued by falling MIC (Burkholderia cenocepacia), values first:

| Activity [1] | Activity [2] | MIC (Burkholderia cenocepacia) | inhibition [3] | inhibition [4] | Activity [5] | MIC (Pseudomonas aeruginosa [6]) | inhibition [12] | inhibition [14] | MIC (Escherichia coli) | MIC (Pseudomonas aeruginosa [16]) | Activity [18] | SMILES | inhibition (Pseudomonas aeruginosa [7]) | inhibition (Pseudomonas aeruginosa [8]) | Activity (Pseudomonas aeruginosa [9]) | inhibition (Pseudomonas aeruginosa [10]) | inhibition (Pseudomonas aeruginosa [11]) | Activity (Pseudomonas aeruginosa [13]) | Activity (Pseudomonas aeruginosa [15]) | Activity (Pseudomonas aeruginosa [17]) | also measured |
| --- | --- | --- | --- | --- | --- | --- | --- | --- | --- | --- | --- | --- | --- | --- | --- | --- | --- | --- | --- | --- | --- |
| 32.7% | inactive | 5 mM (≈ 1190 µg/mL) | 34.3% | Dose-dependent effect | 17.5% | 5 mM (≈ 1190 µg/mL) | 11.6% | 23.2% | 5 mM (≈ 1190 µg/mL) | 5 mM (≈ 1190 µg/mL) | 10% | CCCCCCc1cn(C2CCOC2=O)nn1 (stereo not drawn) | inactive | inactive | inactive | inactive | inactive | inactive | inactive | inactive |  |
| 25.9% | inactive | 5 mM (≈ 1120 µg/mL) | 35.1% | Dose-dependent effect | 16.3% | 5 mM (≈ 1120 µg/mL) | 9% | 27.5% | 5 mM (≈ 1120 µg/mL) | 5 mM (≈ 1120 µg/mL) | 5.7% | CCCCCc1cn(C2CCOC2=O)nn1 (stereo not drawn) | inactive | inactive | inactive | inactive | inactive | inactive | inactive | inactive |  |
| 17.6% | inactive | 5 mM (≈ 1260 µg/mL) | 39% | Dose-dependent effect | 12.2% | 5 mM (≈ 1260 µg/mL) | 13.7% | 34.6% | 5 mM (≈ 1260 µg/mL) | 5 mM (≈ 1260 µg/mL) | 8% | CCCCCCCc1cn(C2CCOC2=O)nn1 (stereo not drawn) | inactive | inactive | inactive | inactive | inactive | inactive | inactive | inactive |  |
| inactive | inactive | 2.5 mM (≈ 734 µg/mL) | 31.9% | Dose-dependent effect | inactive | 2.5 mM (≈ 734 µg/mL) | 12.4% | 28% | 2.5 mM (≈ 734 µg/mL) | 2.5 mM (≈ 734 µg/mL) | inactive | CCCCCCCCCCc1cn(C2CCOC2=O)nn1 (stereo not drawn) | 21.9% | 8.1% | 32.1% | 7% | 15% | 38% | 31.4% | 57.2% | Activity (Pseudomonas aeruginosa [19]): Dose-dependent effect |
